59 compounds from PubChem BioAssay AID1515 (The Scripps Research Institute Molecular Screening Center, 2009) can be followed below.

Each structure is given as a SMILES string. Out of some 220,000 compounds screened, about 440 (0.2%) were called active. This is one part of a sample in which actives are shown more often than they occur.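 How the source made its calls: active means inhibition above the campaign mean of all tested compounds plus 3 SD (cut at about 14% in these data); inactive means the rest.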

Sequence of Serine hydrolase RBBP9 (Homo sapiens) (O75884 whole entry, looked up): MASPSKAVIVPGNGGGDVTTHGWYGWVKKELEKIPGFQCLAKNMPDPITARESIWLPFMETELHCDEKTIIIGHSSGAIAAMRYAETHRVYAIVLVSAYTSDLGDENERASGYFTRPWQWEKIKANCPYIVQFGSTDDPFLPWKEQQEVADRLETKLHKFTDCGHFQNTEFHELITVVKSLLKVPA

The target in this assay is Serine hydrolase RBBP9 (Homo sapiens) (UniProt O75884). Kind of assay: human RBBP9 inhibitors, primary screen, biochemical, fluorescence polarization, FP-Rh probe, HTS (AID 1515).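 Further: plate controls were DMSO wells with RBBP9 for no effect and wells lacking RBBP9 protein for full effect.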 To be noted: recombinant RBBP9, FP-Rh probe fluorescence polarization; at 7.94 µM; active compounds read high. An outline of the steps:
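Controls: DMSO-treated enzyme wells and wells lacking RBBP9 | Material: RBBP9 protein | Technique: Fluorescence polarization | Replication: Single well per compound, no replicates | Buffer or medium: Tris-NaCl-Pluronic buffer, pH 8.0 | Timing: 30 min compound preincubation, 45 min probe labeling, 25 °C | Read-out basis: Percent inhibition from mP, scaled between DMSO and no-protein wells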
A word on the inhibition: it is the relative decrease from the control value, in per cent. As to `COc1ccc(CCNC(=O)C(=O)Nc2ccc3nc4n(c(=O)c3c2)CCCCC4)cc1OC`, the inhibition is 6.2% (inactive).
In the case of `COc1ccccc1NC(=O)C1=C(C)NC(=O)NC1c1ccc(C)s1` (centres undefined), the inhibition was -5.66% (inactive).
For the compound `CSc1ccc(S(=O)(=O)NC2CCCCC2)cc1`, the inhibition is 0.08% (inactive).
With `Cc1ccnc(SCC(N)=O)n1`, the inhibition was -18.6% (inactive).
Next, `COc1ccc2c(c1)CC[C@@H]1[C@@H]2CC[C@]2(C)C(=O)CC[C@@H]12`: -1.04% (inactive).
Next, `CC(=O)NC1=NN(C(C)=O)C(C)(CCS(=O)(=O)c2ccc(Cl)c(Cl)c2)S1` (centres undefined): -8.22% (inactive); `COc1cccc(-n2nc(C(=O)N3CCN(Cc4ccccc4)CC3)c3ccccc3c2=O)c1`: -0.83% (inactive); `O=C(NCCCn1ccnc1)C(=O)NCC1OCCN1S(=O)(=O)c1cc(F)ccc1F` (centres undefined): -2.12% (inactive).
As to `O=C(NCc1ccccn1)c1ccc2nc(-c3ccco3)c(-c3ccco3)nc2c1`, the inhibition is -0.69% (inactive).
Next, `COC(=O)c1cc(NC2c3ccccc3C(=O)N2c2ccc(Cl)cn2)cc(C(=O)OC)c1` (centres undefined): 2.1% (inactive); `Oc1ccc(N=Cc2sc3ccccc3c2Cl)cc1`: 15.9% (active); `CS(=O)(=O)c1ccc(Cl)c(NC(=O)Nc2ccccc2)c1`: -8.09% (inactive).
In the case of `Cc1cc([N+](=O)[O-])nn1CCCC(=O)Nc1cccnc1Cl` it was -5.84% (inactive); in that of `CC(C)c1ccc(Nc2nnc(SCC(=O)c3nnc(-c4ccccc4)o3)s2)cc1`, -10.9% (inactive).
With `CC(C)c1ccc2c(c1)c(SC(C)(C)C)c(CC(C)(C)C(=O)O)n2Cc1ccc(Cl)cc1`, the inhibition was 5.23% (inactive).
In the case of `COc1ccccc1P(=O)(c1ccccc1)c1ccccc1NC(C)=O` (centres undefined) it was 4.53% (inactive); in that of `Cc1ccc(C)c(Cn2cnc3c(oc4ccccc43)c2=O)c1`, -1.77% (inactive); in that of `N#Cc1c(NC(=O)C2CC(Cl)=CCC2C(=O)O)sc2c1CCCCC2` (centres undefined), -6.51% (inactive).
Next, `CC1(C)CC2CC(C)(CN2c2ncnc3ccc(Br)cc23)C1` (centres undefined): -2.76% (inactive); `Cc1ccccc1NS(=O)(=O)CCCCC(Cl)(Cl)Cl`: 2.33% (inactive).
In the case of `CC(C)(C)Nc1c(N)c(=O)oc2ccccc12` it was -7.21% (inactive); in that of `O=C(C1CCCO1)N1CCN(C(=S)Nc2cccc(Cl)c2)CC1` (centres undefined), -9.39% (inactive); in that of `CC(C)(C)C(=O)NC(NC(=S)Nc1ccc(S(N)(=O)=O)cc1)C(Cl)(Cl)Cl` (centres undefined), -7.24% (inactive).
On to `C[N+](C)(C)CCOP(=O)([O-])OC[C@H](O)CO`, for which the inhibition is 0.46% (inactive).
As to `O=C(CSc1nc2ccccc2s1)Nc1ccc(C(=O)O)cc1`, the inhibition was -5.16% (inactive).
Regarding `CCOc1ccc2[nH]c(=O)c(C(c3nnnn3CCOC)N3CCOCC3)cc2c1` (centres undefined), the inhibition is 15.5% (active).
Take `COc1ccc(NC(=O)Nc2ccc3nsnc3c2)cc1`: the inhibition is -1.59% (inactive).
Regarding `CC(C)C(=O)Nc1ccc(C(=O)NNC(=O)c2cccs2)cc1`, the inhibition is 3.67% (inactive).
Next, `C=CCN(CC=C)CCOc1ccccc1[N+](=O)[O-]`: -6.95% (inactive); `COc1ccc(-n2nnnc2SCC(=O)NCc2cccs2)cc1`: -4.68% (inactive).
In the case of `CC1=NOC(=O)/C1=C\c1ccccc1` it was 15.4% (active).
In the case of `Cc1ccc(C(O)P(=O)(OC(C)C)c2ccc(N(C)C)cc2)cc1` (centres undefined) it was -1.11% (inactive); in that of `CCOc1ccc(N2C(=O)CN(c3cccc4ccccc34)C2=S)cc1`, -4% (inactive).
Regarding `CC(=O)NC1C(Oc2ccc(C=O)cc2)OC(COC(C)=O)C(OC(C)=O)C1OC(C)=O` (centres undefined), the inhibition was -10.2% (inactive).
In the case of `Cc1cccc(C)c1NC(=O)C1CCCN1C(=O)OC(C)(C)C` (centres undefined) it was -5.32% (inactive); in that of `CSCCC(NC(=O)c1ccco1)C(=O)OCC(=O)Nc1ncc(Cl)c(C)c1Cl` (centres undefined), -5.55% (inactive).
Next, `Cc1cc(NC(=O)CSc2nccn2-c2ccc([N+](=O)[O-])cc2)no1`: -5.53% (inactive); `CCSc1ccccc1C(=O)Nc1ccc2c(c1)OCO2`: -7.81% (inactive); `O=C(NCc1ccccc1Cl)NC(=O)c1csc([N+](=O)[O-])c1`: 2.74% (inactive).
Next, `O=C(COc1ccc(Cl)cc1)N1CCN(c2cccc(C(F)(F)F)c2)CC1`: -0.45% (inactive).
In the case of `Cc1ccc(S(=O)(=O)N(C)C)cc1NC(=O)c1n[nH]c(=O)c2ccccc12`, the inhibition is 1.59% (inactive).
In the case of `CCC(=O)c1ccc(OCC(O)CN2CCN(c3cccc(C(F)(F)F)c3)CC2)cc1` (centres undefined) it was 17.3% (active); in that of `Cc1ccc(-c2cc(C(F)(F)F)n3nc(C(=O)N4CCCC4)cc3n2)cc1`, -1.99% (inactive).
In the case of `COc1cc(/C=C2/C(=O)ON=C2C)ccc1OCc1cccc(F)c1` it was -10.5% (inactive); in that of `CCOC(=O)c1ccc(N=C2SC(C(=O)NC)CC(=O)N2CCc2ccccc2)cc1` (centres undefined), -5.9% (inactive).
In the case of `COc1ccc(NS(=O)(=O)c2cc(NC(=O)CC(=O)c3ccc([N+](=O)[O-])cc3)ccc2C)cc1` it was 28.9% (active); in that of `Oc1ccc(N=Cc2c(O)ccc3ccccc23)cc1`, 5.11% (inactive); in that of `CCC(C)c1ccc(NC(=S)NCc2ccccn2)cc1` (centres undefined), -8.32% (inactive).
Take `Oc1cccc2ccc(/C=C/c3ccc(Br)s3)nc12`: the inhibition was -6.67% (inactive).
Next, `O=c1[nH]c2cccnc2n1-c1ccc([N+](=O)[O-])cc1`: 4.37% (inactive); `Cc1c(NC(=O)CCC2CCCCC2)cc(C(=O)N2CCOCC2)cc1[N+](=O)[O-]`: 7.08% (inactive); `COc1cccc(NC(=O)c2ccc3c(SCC(=O)O)c4c(nc3c2)CCCC4)c1`: 14.3% (active).
As to `COc1ccc(N2C(=O)C3CCCN3C2c2cc(OC)c(OC)cc2OC)cc1` (centres undefined), the inhibition was 14.8% (active).
As for `O=C1C=CC(=O)N1c1ccc(N2CCCCC2)cc1`, the inhibition was 14.7% (active).
For `O=C(CNc1ccc(F)cc1F)NC(=O)NCc1ccco1`, the inhibition was 5.92% (inactive).
For the compound `O=C(c1c(Cl)cccc1Cl)N1CCN(c2cccc3[nH]ccc23)CC1`, the inhibition is -7.2% (inactive).
Next, `Cc1ccc(C)c(S(=O)(=O)N2CCN(CC(=O)Nc3ccc([N+](=O)[O-])cc3)CC2)c1`: -5.91% (inactive); `Cc1cccc(-c2nc3c(c(SCC(=O)N4CCOCC4)n2)CCCC3)c1`: 11.1% (inactive); `Cc1ccc2cc(CCNC(=O)c3c(-c4ccccc4Cl)noc3C)c(=O)[nH]c2c1`: -1.48% (inactive).
